Experimental data published in ChEMBL document CHEMBL1143936, “Role of benzimidazole (Bid) in the delta-opioid agonist pseudopeptide H-Dmt-Tic-NH-CH(2)-Bid (UFP-502)” (Bioorg Med Chem, 2008).

Columns and labels:
Rattus norvegicus [1] = species: Rattus norvegicus; test: Selectivity ratio of Sprague-Dawley rat mu opioid receptor to Sprague-Dawley rat delta opioid receptor
Method in brief: (§1)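 Ratio of the Ki values for δ and μ sites, both from the same rat brain synaptosome competition binding assay (2.5 h, 23 °C; Cheng–Prusoff Ki).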

Mu-type opioid receptor [2] = target: Mu-type opioid receptor (Rattus norvegicus, UniProt P33535); test: Binding affinity to mu opioid receptor in Sprague-Dawley rat brain membrane; assay type: cell membranes
Sequence of Mu-type opioid receptor (Rattus norvegicus, UniProt P33535) (P33535 whole entry): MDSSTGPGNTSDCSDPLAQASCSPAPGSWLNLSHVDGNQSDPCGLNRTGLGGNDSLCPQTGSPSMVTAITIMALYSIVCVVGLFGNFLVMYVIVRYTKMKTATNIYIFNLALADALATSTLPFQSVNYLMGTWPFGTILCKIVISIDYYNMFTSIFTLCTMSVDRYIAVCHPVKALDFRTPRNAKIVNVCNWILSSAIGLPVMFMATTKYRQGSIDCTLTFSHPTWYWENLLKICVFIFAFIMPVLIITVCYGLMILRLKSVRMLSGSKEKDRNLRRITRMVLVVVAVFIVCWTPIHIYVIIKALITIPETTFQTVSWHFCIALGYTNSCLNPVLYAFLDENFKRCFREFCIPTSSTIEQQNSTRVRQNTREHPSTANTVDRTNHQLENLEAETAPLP
Method in brief: (§2)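 Competition binding at equilibrium (2.5 h, 23 °C) on brain P2 synaptosomal membranes from Sprague-Dawley rats. Membranes were preincubated to strip endogenous opioid peptides and stored at −80 °C in buffered 20% glycerol. Filtration used GFC filters pre-soaked in 0.1% polyethylenimine, washed three times with ice-cold buffered BSA. Five to eight doses were run in duplicate, 3–5 independent membrane preparations each. Ki by Cheng–Prusoff, mean ± SE.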

[3] = target: Delta-type opioid receptor (Rattus norvegicus, UniProt P33533); test: Binding affinity to delta opioid receptor in Sprague-Dawley rat brain membrane; assay type: cell membranes; method in brief: as §2
Sequence of Delta-type opioid receptor (Rattus norvegicus, UniProt P33533) (P33533 whole entry): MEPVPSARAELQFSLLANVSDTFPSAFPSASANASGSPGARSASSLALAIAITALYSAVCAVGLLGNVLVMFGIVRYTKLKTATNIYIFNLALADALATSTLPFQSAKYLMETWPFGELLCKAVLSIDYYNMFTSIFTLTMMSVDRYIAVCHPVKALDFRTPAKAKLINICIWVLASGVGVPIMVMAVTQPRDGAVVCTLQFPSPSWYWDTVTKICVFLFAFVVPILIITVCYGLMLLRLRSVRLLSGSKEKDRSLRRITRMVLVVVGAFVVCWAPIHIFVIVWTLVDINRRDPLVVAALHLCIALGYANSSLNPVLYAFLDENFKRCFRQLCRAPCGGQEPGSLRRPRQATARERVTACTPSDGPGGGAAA

Mu-type opioid receptor [4] = target: Mu-type opioid receptor (Cavia porcellus, UniProt P97266); test: Agonist activity at mu opioid receptor assessed as inhibition of electrically-stimulated Hartley guinea pig contraction; assay type: functional, Hartely
Sequence of Mu-type opioid receptor (Cavia porcellus, UniProt P97266) (P97266 whole entry): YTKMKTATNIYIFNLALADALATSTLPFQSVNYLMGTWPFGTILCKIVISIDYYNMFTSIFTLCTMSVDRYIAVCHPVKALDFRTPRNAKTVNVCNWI
Method in brief: (§3)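 Isolated tissues in organ baths of balanced physiological salt buffer, pH 7.5. δ: single mouse vas deferens. μ: 2–3 cm myenteric plexus–longitudinal muscle strips from the small intestine of male Hartley guinea pigs. Read-out was inhibition of electrically evoked contraction; IC50 from dose–response curves, mean ± SE of separate assays. Internal standards were DPDPE (vas deferens) and PL-017 (ileum).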

[5] = target: T1, Delta-type opioid receptor (Mus musculus, UniProt P32300); test: Antagonist activity at delta opioid receptor assessed as DPDPE-stimulated mouse vas deferens contraction; assay type: functional, tissue-based; conditions: read-out: pA2 (converted)
T1 sequence (P32300 whole entry): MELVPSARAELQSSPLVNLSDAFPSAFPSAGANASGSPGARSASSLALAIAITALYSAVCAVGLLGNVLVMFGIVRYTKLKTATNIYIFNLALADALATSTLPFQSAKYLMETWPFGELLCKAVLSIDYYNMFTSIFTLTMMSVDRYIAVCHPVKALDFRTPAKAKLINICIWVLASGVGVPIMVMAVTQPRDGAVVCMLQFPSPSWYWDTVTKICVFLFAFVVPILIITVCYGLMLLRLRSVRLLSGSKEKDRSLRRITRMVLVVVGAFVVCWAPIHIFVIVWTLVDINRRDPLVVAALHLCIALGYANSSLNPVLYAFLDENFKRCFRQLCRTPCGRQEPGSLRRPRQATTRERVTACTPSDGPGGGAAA
Method in brief: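 Mouse vas deferens in an organ bath with physiological salt buffer, pH 7.5, electrically stimulated. Antagonism was measured against the δ agonist DPDPE and expressed as pA2 from a Schild plot.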

[6] = target: T1, Delta-type opioid receptor; test: Agonist activity at delta opioid receptor assessed as inhibition of electrically-stimulated mouse vas deferens contraction; assay type: functional, tissue-based; method in brief: as §3
Rattus norvegicus [7] = species: Rattus norvegicus; test: Selectivity ratio of rat delta opioid receptor to rat mu opioid receptor; method in brief: as §1

| SMILES | Ratio Ki (Rattus norvegicus [1]) | Ki (Mu-type opioid receptor [2]) | Ki [3] | IC50 (Mu-type opioid receptor [4]) | Kb [5] | IC50 [6] | Ratio Ki (Rattus norvegicus [7]) |
| --- | --- | --- | --- | --- | --- | --- | --- |
| Cc1cc(O)cc(C)c1C[C@H](N)C(=O)N1Cc2ccccc2C[C@H]1C(=O)NCc1nc2ccccc2s1 | 7.3 | 1.06 nM | 0.145 nM | 129 nM | 0.427 nM | – | – |
| Cc1cc(O)cc(C)c1C[C@H](N)C(=O)N1Cc2ccccc2C[C@H]1C(=O)NCc1nc2ccccc2o1 | 5 | 1.42 nM | 0.283 nM | 170 nM | 0.38 nM | – | – |
| Cc1cc(O)cc(C)c1C[C@H](N)C(=O)N1Cc2ccccc2C[C@H]1C(=O)NCc1nc2ccccc2[nH]1 | – | – | – | 35.5 nM | – | 0.94 nM | – |
| Cc1cc(O)cc(C)c1C[C@H](N)C(=O)N1Cc2ccccc2C[C@H]1C(=O)NCc1cc2ccccc2[nH]1 | 10.6 | 0.7 nM | 0.066 nM | 209 nM | 0.355 nM | – | – |
| Cc1cc(O)cc(C)c1C[C@H](N)C(=O)N1Cc2ccccc2C[C@H]1C(=O)NCC1Cc2ccccc2C1 | – | 0.16 nM | 0.199 nM | 28.4 nM | – | 129 nM | 1.2 |
| Cc1cc(O)cc(C)c1C[C@H](N)C(=O)N1Cc2ccccc2C[C@H]1C(=O)NCc1ncc[nH]1 | 10 | 1.18 nM | 0.114 nM | 113 nM | – | 3.63 nM | – |
| Cc1cc(O)cc(C)c1C[C@H](N)C(=O)N1Cc2ccccc2C[C@H]1C(=O)NCc1nc(-c2ccccc2)c[nH]1 | 15 | 6.74 nM | 0.443 nM | 154 nM | 0.398 nM | – | – |
